Test results from ChEMBL document CHEMBL4011654, “Mitochondria-Targeted Lupane Triterpenoid Derivatives and Their Selective Apoptosis-Inducing Anticancer Mechanisms” (J Med Chem, 2017).
Activity calls are given as the source filed them. The rule behind the calls is not given here.

What was measured:
K562 [1] = assay: Induction of mitochondrial membrane depolarization in human K562 cells assessed as cells with intact mitochondrial membrane potential at 4 uM after 48 hrs by JC-1 staining based flow cytometric analysis (reference value: 97.63 to 97.67%); type: functional
K562 [2] = assay: Induction of ROS generation in human K562 cells at 0.5 uM after 48 hrs by DCFH-DA probe based flow cytometric analysis relative to control; type: functional
How it was run: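 K562 seeded at 4 × 10^5 cells/well, 12 h, then treated 48 h. Washed cells loaded with DCFH-DA in FBS-free medium at 37 °C for 30 min, rinsed, read by flow cytometry. ROSup was the positive control; mean ± SD, n = 3.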

K562 [3] = assay: Induction of apoptosis in human K562 cells assessed as necrotic cells at 0.4 uM after 48 hrs by Annexin V-FITC/propidium iodide-staining based flow cytometric analysis (reference value: 0.13 to 0.27%); type: functional
How it was run: (§1)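 K562 seeded at 4 × 10^5 cells/well, 12 h, then exposed 48 h. Cells washed in ice-cold PBS, suspended in binding buffer, stained with annexin V-FITC and PI for 15 min at room temperature in the dark, and read by flow cytometry within 1 h. Cells counted as early/late apoptotic as % of total; n = 3.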

K562 [4] = assay: Induction of apoptosis in human K562 cells assessed as upregulation of cleaved PARP up to 4 uM after 48 hrs by Western blot analysis; type: functional, cell-based
K562 [5] = assay: Induction of apoptosis in human K562 cells assessed as viable cells at 0.4 uM after 48 hrs by Annexin V-FITC/propidium iodide-staining based flow cytometric analysis (reference value: 95.75 to 96.56%); type: functional; conditions: K562, 48 h, read-out: Activity; how it was run: as §1
K562 [6] = assay: Cytotoxicity against human K562 cells assessed as cell growth inhibition after 48 hrs by MTT assay; type: functional, cell-based; conditions: K562, 48 h
How it was run: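 Suspension cells seeded at 5000/well (HL-60 in IMDM, K562 in RPMI, both with 10% FBS) and treated. MTT then added for 4 h at 37 °C; plates centrifuged at 3000 rpm for 30 min, medium removed, DMSO added, OD570 read. IC50 taken as concentration giving 50% growth inhibition; triplicate.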

K562 [7] = assay: Induction of apoptosis in human K562 cells assessed as viable cells at 0.8 uM after 48 hrs by Annexin V-FITC/propidium iodide-staining based flow cytometric analysis (reference value: 95.75 to 96.56%); type: functional; conditions: K562, 48 h, read-out: Activity; how it was run: as §1
K562 [8] = assay: Induction of apoptosis in human K562 cells assessed as caspase-3 activation at 4 uM after 48 hrs by Western blot analysis relative to control; type: functional
How it was run: (§2)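 K562 treated 48 h, then lysed on ice for 30 min; cytosolic and mitochondrial fractions isolated by kit where needed, protein measured by BCA. 60 μg/lane run on SDS-PAGE, transferred to PVDF, blocked in 5% milk/TBST for 4 h. Probed for cytochrome c, caspase-9, caspase-3 (total/cleaved), PARP; alkaline phosphatase secondary.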

K562 [9] = assay: Induction of mitochondrial membrane depolarization in human K562 cells assessed as cell with intact mitochondrial membrane potential at 1 uM after 48 hrs by JC-1 staining based flow cytometric analysis (reference value: 97.63 to 97.67%); type: functional
How it was run: (§3)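 K562 seeded at 4 × 10^5 cells/well, after 12 h treated 48 h. Cells washed in ice-cold PBS, loaded with JC-1 ([…]) at 37 °C for 15 min, rinsed, and analysed by flow cytometry (% cells with red aggregates) and fluorescence microscopy (red aggregates vs green monomers).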

K562 [10] = assay: Induction of mitochondrial membrane depolarization in human K562 cells assessed as cells with intact mitochondrial membrane potential at 2 uM after 48 hrs by JC-1 staining based flow cytometric analysis (reference value: 97.63 to 97.67%); type: functional; how it was run: as §3
K562 [11] = assay: Induction of apoptosis in human K562 cells assessed as viable cells at 1.2 uM after 48 hrs by Annexin V-FITC/propidium iodide-staining based flow cytometric analysis (reference value: 95.75 to 96.56%); type: functional; conditions: K562, 48 h, read-out: Activity; how it was run: as §1
K562 [12] = assay: Induction of apoptosis in human K562 cells assessed as early apoptotic cells at 0.8 uM after 48 hrs by Annexin V-FITC/propidium iodide-staining based flow cytometric analysis (reference value: 0.92 to 1.45%); type: functional; how it was run: as §1
K562 [13] = assay: Induction of apoptosis in human K562 cells assessed as early apoptotic cells at 0.4 uM after 48 hrs by Annexin V-FITC/propidium iodide-staining based flow cytometric analysis (reference value: 0.92 to 1.45%); type: functional; how it was run: as §1
K562 [14] = assay: Induction of mitochondrial membrane depolarization in human K562 cells assessed as cells with mitochondrial membrane potential loss at 2 uM after 48 hrs by JC-1 staining based flow cytometric analysis (reference value: 1.89 to 2.23%); type: functional
K562 [15] = assay: Induction of apoptosis in human K562 cells assessed as increase in cytosolic cytochrome c level up to 4 uM after 48 hrs by Western blot analysis; type: functional, cell-based; how it was run: as §2
K562 [16] = assay: Induction of apoptosis in human K562 cells assessed as late apoptotic cells at 0.8 uM after 48 hrs by Annexin V-FITC/propidium iodide-staining based flow cytometric analysis (reference value: 2.25 to 2.67%); type: functional; how it was run: as §1
K562 [17] = assay: Induction of mitochondrial membrane depolarization in human K562 cells assessed as cells with mitochondrial membrane potential loss at 1 uM after 48 hrs by JC-1 staining based flow cytometric analysis (reference value: 1.89 to 2.23%); type: functional
K562 [18] = assay: Decrease in mitochondrial membrane potential in human K562 cells at 1 to 2 uM after 48 hrs by JC-1 staining based fluorescence microscopic analysis; type: functional, cell-based; how it was run: as §3
K562 [19] = assay: Induction of mitochondrial membrane depolarization in human K562 cells assessed as cells with mitochondrial membrane potential loss at 4 uM after 48 hrs by JC-1 staining based flow cytometric analysis (reference value: 1.89 to 2.23%); type: functional
[20] = Drug uptake in mitochondria of human K562 cells at 10 uM after 4 hrs by RP-HPLC analysis relative to betulin; type: ADME
How it was run: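 K562 exposed to 10 μM compound or betulin for 4 h, washed, mitochondria isolated by kit, pellet extracted twice with dichloromethane/methanol (2:1). Residue assayed by RP-HPLC on C18: betulin in 100% acetonitrile, detection 220 nm; conjugate in 80% acetonitrile with 0.1% formic acid, detection 267 nm. Amounts normalised to protein; n = 3.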

K562 [21] = assay: Induction of apoptosis in human K562 cells assessed as late apoptotic cells at 0.4 uM after 48 hrs by Annexin V-FITC/propidium iodide-staining based flow cytometric analysis (reference value: 2.25 to 2.67%); type: functional; how it was run: as §1
ECa-109 cell line = assay: Cytotoxicity against human ECA109 cells assessed as cell growth inhibition after 48 hrs by MTT assay; type: functional, cell-based; conditions: ECa-109, 48 h
How it was run: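 Adherent cells seeded at 5000/well, left 16−24 h, then exposed 48 h at 37 °C, 5% CO2 in RPMI with 10% FBS. Medium refreshed, MTT added for 4 h at 37 °C, medium removed, formazan dissolved in DMSO, OD570 read. IC50 taken as concentration inhibiting growth by 50%; triplicate.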

K562 [22] = assay: Induction of apoptosis in human K562 cells assessed as decrease in cytochrome c level in mitochondria up to 4 uM after 48 hrs by Western blot analysis; type: functional, cell-based; how it was run: as §2

## C=C(C)[C@@H]1CC[C@]2(COC(=O)CCCC[P+](c3ccccc3)(c3ccccc3)c3ccccc3)CC[C@]3(C)[C@H](CC[C@@H]4[C@@]5(C)CC[C@H](O)C(C)(C)[C@@H]5CC[C@]43C)[C@@H]12.[Br-]
K562 [1]
  Activity: 38.18%
K562 [2]
  Activity: 50%
K562 [3]
  Activity: 0.53%
K562 [4]
  Activity: Active
K562 [5]
  viability at 0.4 µM: 88.1%
K562 [6]
  IC50: 570 nM
K562 [7]
  viability at 0.8 µM: 63.2%
K562 [8]
  fold change (FC): 2.1
K562 [9]
  Activity: 93.08%
K562 [10]
  Activity: 82.54%
K562 [11]
  viability at 1.2 µM: 45.3%
K562 [12]
  Activity: 12.51%
K562 [13]
  Activity: 6.68%
K562 [14]
  Activity: 17.08%
K562 [15]
  Activity: Active
K562 [16]
  Activity: 20.57%
K562 [17]
  Activity: 6.47%
K562 [18]
  Activity: Active
K562 [19]
  Activity: 61.4%
[20]
  fold change (FC): 3.4
K562 [21]
  Activity: 4.67%
ECa-109 cell line
  IC50: 780 nM
K562 [22]
  Activity: Active
